High-throughput results from PubChem.
Hep lipid drop: inhibitors of hepatocyte lipid droplet formation, primary screen, imaging, high-throughput imaging, BODIPY stain; AML12 mouse hepatocytes, oleate lipid droplets; inhibition, % at 6.5 µM; 0.4% of 240,000 active; AID 1656, 2009;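 active = lipid droplet intensity inhibited by at least 50%, with more than 500 cells counted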
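Assay system: AML12 hepatocytes (mouse) / Also added: 100 µM oleic acid challenge / Times: overnight treatment with compound plus oleate / Detection: high-content imaging of BODIPY-stained droplets and DAPI nuclei / Evaluation: % inhibition of lipid droplet signal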
MrgX1 ag: agonists of human MrgX1 receptor, primary screen, HEK293 cells, Fluo-4 calcium flux; Mas-related G-protein coupled receptor member X1 (Homo sapiens), Q96LB2; Fluo-4 calcium fluorescence, agonist mode; hits give high values; B-score at 10 µM; 0.44% of 310,000 active;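 active = calcium response B-score plate-corrected fluorescence ratio at least 3 library SD, with starting fluorescence B-score inside 5 SD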
Target sequence (Q96LB2 whole entry, looked up): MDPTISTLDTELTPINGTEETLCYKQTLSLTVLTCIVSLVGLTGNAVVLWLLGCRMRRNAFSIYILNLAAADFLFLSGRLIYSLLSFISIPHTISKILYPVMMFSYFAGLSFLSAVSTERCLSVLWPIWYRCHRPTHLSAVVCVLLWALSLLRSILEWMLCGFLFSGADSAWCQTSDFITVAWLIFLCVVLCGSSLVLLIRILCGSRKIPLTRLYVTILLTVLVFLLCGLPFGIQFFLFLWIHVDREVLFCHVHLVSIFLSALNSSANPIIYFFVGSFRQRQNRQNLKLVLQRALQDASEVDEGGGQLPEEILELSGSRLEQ
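Test system: HEK293 cells stably expressing human MrgX1 receptor; Input: fifteen thousand cells per well; Dosing: compound delivered in addition one of three; Schedule: overnight seeding, then 1 h dark dye loading; Technique: Fluo-4 NW calcium fluorescence; Measure: B-scored fluorescence response ratio; Controls: positive and negative controls per plate.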
MrgX1 allo act: positive allosteric modulators of MrgX1, primary screen, HEK293 cells, Fluo-4 calcium flux; 0.63% of 310,000 active; B-score at 10 µM; FDSS; hits give high values; Mas-related G-protein coupled receptor member X1 (Homo sapiens), Q96LB2;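 active = plate-corrected calcium response at least 3 library SD above typical, normal starting fluorescence, not activating the receptor alone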;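 note: compound read alongside a low EC10 to EC30 dose of BAM8-22 agonist; peak minus trough fluorescence over baseline measured at the second addition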
RGS4 act: RGS4 potentiators or activators, primary screen, cell-based, HEK293 M3R inducible RGS4, calcium flux; B-score at 10 µM; carbachol calcium flux Fluo4; hits give low values; AID 463111, 2010; 0.92% of 310,000 active;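 active = B-score of the integrated calcium signal more than 4 SD below the library mean, with starting fluorescence not abnormally high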;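 note: negative B-score means reduced calcium response which marks RGS4 activation or potentiation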
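Material: M3R-expressing HEK293 line, RGS4 induced by doxycycline | Schedule: Overnight RGS4 induction, 30 min dye load 37 °C, 20 min compound RT | Measured by: Fluo4 fluorescence kinetic imaging of calcium | Read-out: Integrated calcium ratio converted to B score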
MrgX1 antag: antagonists of human MrgX1 receptor, primary screen, HEK293 cells, Fluo-4 calcium flux; Mas-related G-protein coupled receptor member X1 (Homo sapiens), Q96LB2; BAM8-22 antagonism; hits give low values; B-score at 10 µM; 1.3% of 310,000 active; AID 588676, 2011;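 active = calcium-response B-score plate-corrected more than 3 library SD below zero, starting fluorescence within 5 deviations, no agonist response on first addition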;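 note: peak minus trough fluorescence over baseline after final BAM8-22 challenge near maximal dose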
RGS4 inh: RGS4 inhibitors, primary screen, cell-based, HEK293 M3R inducible RGS4, calcium flux; Regulator of G-protein signaling 4 (Homo sapiens), P49798; Fluo-4 calcium flux; hits give high values; triggered by carbachol at its EC20; B-score at 10 µM; 0.45% of 310,000 active;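 active = B-score, a plate-corrected calcium signal, over three deviations above library mean, with baseline fluorescence within five deviations of library mean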;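 note: RGS4 expression induced by doxycycline in cells with stable M3 receptor; B-score is computed from the integrated fluorescence ratio over baseline after carbachol; higher B-score means a larger calcium signal and so more RGS4 inhibition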
Target sequence (P49798 whole entry, looked up): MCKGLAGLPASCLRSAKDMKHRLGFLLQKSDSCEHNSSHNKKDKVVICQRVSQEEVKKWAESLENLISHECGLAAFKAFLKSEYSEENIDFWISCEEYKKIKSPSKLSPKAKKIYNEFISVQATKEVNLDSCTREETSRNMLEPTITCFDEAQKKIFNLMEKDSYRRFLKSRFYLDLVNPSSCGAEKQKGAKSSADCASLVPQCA
MrgX1 PAM conf: MrgX1 positive allosteric modulators, duplicate retest, confirmation, HEK293 cells, Fluo-4 calcium flux. shares compounds with MrgX1 allo act. Fluo-4 calcium fluorescence, FDSS. activation (ratio percentage), % at 10 µM. 13% of 1,200 active;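 active = ratio at least 3 SD above the weak peptide control, stable starting fluorescence, no direct agonism earlier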;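 note: compound followed by low BAM8-22 agonist challenge near EC20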
MrgX1 ant reconf: MrgX1 receptor antagonists, duplicate retest, confirmation, HEK293 cells, Fluo-4 calcium flux; 19% of 2,300 active; remaining BAM8-22 calcium response % of control (hits give low values), % at 10 µM; BAM8-22 calcium flux; hits give low values; shares compounds with MrgX1 antag;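 active = remaining agonist calcium response no higher than 100% minus 3 SD of agonist-only control wells, with starting fluorescence near control levels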;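 note: agonist BAM8-22 given at a near maximal EC90 to ECmax level; peak minus minimum fluorescence divided by baseline after agonist addition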
HEK293 Ca flux: nonspecific calcium signal in parental HEK293, confirmation, counter-screen for MrgX1 antagonist project, parental HEK293 cells, Fluo-4 calcium flux; shares compounds with MrgX1 antag; Fluo-4 calcium fluorescence, FDSS; fluorescence ratio F(max-min)/F0 at 10 µM; 2% of 4,000 active; AID 624111, 2012;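 active = duplicate-averaged calcium fluorescence ratio at least three times the standard deviation of buffer wells, a nonspecific response in parental cells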
HEK293 Ca counter: calcium response in parental HEK293 cells, primary screen, counter-screen for MrgX1 allosteric activator project, cell-based, Fluo-4 calcium flux, duplicate; shares compounds with MrgX1 antag; Fluo-4 fluorescence ratio; hits give high values; fluorescence ratio F(max-min)/F0 at 10 µM; 0.4% of 4,000 active;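 active = calcium fluorescence ratio, averaged over duplicates, at least 3 SD of the buffer-well ratio, meaning a nonspecific response in receptor-free cells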;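 note: untransfected parental HEK293 lacking MrgX1 used as counterscreen for MrgX1 allosteric activators; fluorescence change taken during the second addition on a kinetic imager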
HEK293 Ca cntr2: calcium response in parental HEK293 cells, primary screen, counter-screen for MrgX1 agonist project, cell-based, Fluo-4 calcium flux, duplicate, agonist mode; shares compounds with MrgX1 antag; Fluo-4 calcium fluorescence (FDSS); hits give high values; fluorescence ratio F(max-min)/F0 at 10 µM; 8.7% of 4,000 active; AID 624115, 2012;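 active = calcium fluorescence ratio at least three times the spread of buffer wells, meaning a non-specific response in parental cells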
Each line names hits and unclear results; the compound was inactive in the other large screens (follow-up assays come after a bar, where shown). Only some compounds are listed: those with a hit (about 3.8% of all), similar ones and a draw of the others.

NS(=O)(=O)c1ccc(N/N=C/c2ccncc2)cc1	none
O=C(N1CCCCC1)N1CCN(C(c2ccccc2)c2ccccc2)CC1	MrgX1 allo act 6.94 | MrgX1 PAM conf inactive | HEK293 Ca flux inactive | HEK293 Ca counter inactive | HEK293 Ca cntr2 inactive
CCC(C(=O)OCC(=O)N1C(C)CCCC1C)c1ccccc1 (stereo not drawn)	none
O=C1C2C(C(=O)N1CCN1CCN(Cc3ccc([N+](=O)[O-])cc3)CC1)[C@H]1C=C[C@@H]2C1 (stereo partly drawn)	none
Cc1n[nH]c(C)c1Cc1c(F)cccc1Cl	MrgX1 allo act 25 | MrgX1 PAM conf 16% | HEK293 Ca flux inactive | HEK293 Ca counter inactive | HEK293 Ca cntr2 inactive
Cc1cc(/C=C2\Cc3ccccc3C2=O)c(C)n1-c1ccccc1	MrgX1 allo act 25.5 | MrgX1 PAM conf inactive | HEK293 Ca flux inactive | HEK293 Ca counter inactive | HEK293 Ca cntr2 inactive
OCCn1c(-c2ccc(F)cc2)csc1=Nc1ccccc1	MrgX1 allo act 13 | MrgX1 PAM conf inactive | HEK293 Ca flux inactive | HEK293 Ca counter inactive | HEK293 Ca cntr2 inactive
CCOc1ccccc1NC(=O)c1ccccc1NS(C)(=O)=O	MrgX1 allo act 23 | MrgX1 PAM conf 79% | HEK293 Ca flux inactive | HEK293 Ca counter inactive | HEK293 Ca cntr2 inactive
Cc1ccc(C(=O)NCc2ccco2)cc1[N+](=O)[O-]	none
CCOc1ccccc1NC(=O)CSc1nnc(CNC(=O)c2c(F)cccc2Cl)o1	none
Cn1c(=O)[nH]c(=O)c2c1nc(N1CCNCC1)n2Cc1ccccc1Cl	MrgX1 allo act 10.4 | MrgX1 PAM conf inactive | HEK293 Ca flux inactive | HEK293 Ca counter inactive | HEK293 Ca cntr2 inactive
CC1CCCN(c2nc3c(c(=O)n(C)c(=O)n3C)n2Cc2ccccc2)C1 (stereo not drawn)	MrgX1 allo act 7.09 (no result: Hep lipid drop) | MrgX1 PAM conf inactive | HEK293 Ca flux inactive | HEK293 Ca counter inactive | HEK293 Ca cntr2 inactive
O=C(c1ccc(C(=O)N2CCCc3ccccc32)s1)N1CCCc2ccccc21	none (no result: Hep lipid drop)
O=C(O)C1CCCN(S(=O)(=O)c2ccc(Br)s2)C1 (stereo not drawn)	MrgX1 allo act 6.6 | MrgX1 PAM conf inactive | HEK293 Ca flux inactive | HEK293 Ca counter inactive | HEK293 Ca cntr2 inactive
Cc1ccc(NC(=O)CCNCc2ccco2)cc1S(=O)(=O)N(C)C	none
CCN(CC)CCNC(=O)c1ccc(NC(=O)c2cc(-c3ccco3)nc3ccccc23)cc1	none
CSc1ccc(CCNC(=O)CN2C(=O)CCSc3ccccc32)cc1	none
COC(=O)c1ccc(OCCCCN2CC(C)OC(C)C2)cc1 (stereo not drawn)	MrgX1 allo act 10 | MrgX1 PAM conf inactive | HEK293 Ca flux inactive | HEK293 Ca counter inactive | HEK293 Ca cntr2 inactive
CN1C(=S)N(c2cccnc2)C(=O)/C1=C\c1ccc(N(C)C)cc1	none (no result: MrgX1 ag, MrgX1 allo act, MrgX1 antag)
Cc1cnc(C(=O)NC2CC(C)(C)Cc3c2cnn3-c2cccc(F)c2)cn1 (stereo not drawn)	MrgX1 allo act 7.8 | MrgX1 PAM conf inactive | HEK293 Ca flux inactive | HEK293 Ca counter inactive | HEK293 Ca cntr2 inactive
Nc1nc(Cl)cc(Sc2ccc(F)cc2)n1	MrgX1 allo act 6.7 | MrgX1 PAM conf inactive | HEK293 Ca flux inactive | HEK293 Ca counter inactive | HEK293 Ca cntr2 inactive
O=C(Nc1ccc2oc(-c3ccccc3)nc2c1)c1ccco1	none
Nc1nc(OCC(F)(F)F)cc(Oc2ccccc2F)n1	MrgX1 allo act 9.8 (no result: Hep lipid drop) | MrgX1 PAM conf inactive | HEK293 Ca flux inactive | HEK293 Ca counter inactive | HEK293 Ca cntr2 inactive
Cc1cccc(NC(=O)CCc2ccc(S(=O)(=O)NC3CCCCC3)cc2)c1	none
CCCCOc1ccc(C(=O)CCN2CCCCC2)cc1	MrgX1 allo act 7.1 | MrgX1 PAM conf inactive | HEK293 Ca flux inactive | HEK293 Ca counter inactive | HEK293 Ca cntr2 inactive
Cc1cccc(CCNC(=O)C2CCN(S(=O)(=O)c3ccccc3)CC2)c1	MrgX1 allo act 11 | MrgX1 PAM conf inactive | HEK293 Ca flux inactive | HEK293 Ca counter inactive | HEK293 Ca cntr2 inactive
COc1ccc(CNC(=O)CCN2C(=O)c3ccncc3C2=O)cc1OC	MrgX1 allo act 26.7 | MrgX1 PAM conf 13.2% | HEK293 Ca flux inactive | HEK293 Ca counter inactive | HEK293 Ca cntr2 inactive
CCCC(=O)Nc1ccc(Oc2ccc(NC(=O)CCC)cc2)cc1	none
NC(=O)C1CCN(C(=O)COCc2cc(-c3ccc4c(c3)OCO4)on2)CC1	MrgX1 allo act 17 | MrgX1 PAM conf inactive | HEK293 Ca flux inactive | HEK293 Ca counter inactive | HEK293 Ca cntr2 inactive
Cc1cc(C)c(S(=O)(=O)N2CCOC2CNC(=O)C(=O)NCCN2CCOCC2)c(C)c1 (stereo not drawn)	none
Cc1c(OC(C)C(=O)NCCCN2CCOCC2)ccc2c3c(c(=O)oc12)CCCC3 (stereo not drawn)	MrgX1 allo act 6.9 | MrgX1 PAM conf inactive | HEK293 Ca flux inactive | HEK293 Ca counter inactive | HEK293 Ca cntr2 inactive
Cn1c(=O)n(C)c2cc(C(N)=O)ccc21	MrgX1 allo act 15 | MrgX1 PAM conf inactive | HEK293 Ca flux inactive | HEK293 Ca counter inactive | HEK293 Ca cntr2 inactive
COc1ccc(Cl)cc1NC(=O)CN(C)C(=O)c1ccc(N2CCCCC2)c([N+](=O)[O-])c1	none (no result: Hep lipid drop)
CNC(=O)NC(=O)CSc1nc2sccc2c(=O)n1-c1ccccc1	none
CCOC(=O)c1c(NC(=O)C2CCCCC2C(=O)O)sc2c1CCCCC2 (stereo not drawn)	MrgX1 allo act 16 | MrgX1 PAM conf inactive | HEK293 Ca flux inactive | HEK293 Ca counter inactive | HEK293 Ca cntr2 inactive
